Assay: Toxicity liver stage against HepG2, at 10uM
Assay type: cell-based
Design: test concentration 10 uM, cell line HepG2-A16-CD81EGFP
Conditions: human, HepG2-A16-CD81EGFP cells; read-out: INHIBITION
Procedure, shortened: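 Uninfected HepG2-A16-CD81EGFP cells, 3 × 10^3 per well, 1536-well, plated on prespotted compound at 10 μM final, parasite-free screening media added to match infected plates; puromycin 10 μM positive, DMSO 0.5% negative; run in parallel with 48 h PbLuc assay at 37 °C, 5% CO2; viability by CellTiter-Glo luminescence, normalized to controls.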

Cc1c(C(=O)NCC(C)(C)S(C)(=O)=O)cccc1-c1ccccn1
cytotoxicity at 10 µM: 2.07%

Cc1noc(C)c1CN1CCOC2(CCCN(c3ncccn3)C2)C1 (stereo not given)
cytotoxicity at 10 µM: 8.27%

O=C(CC1CCCO1)Nc1ccc2c(ccn2CCN2CCOCC2)c1 (stereo not given)
cytotoxicity at 10 µM: 2.55%

Cc1nc(CNC(C(=O)N2CCOCC2)C(C)C)oc1C (stereo not given)
cytotoxicity at 10 µM: -4.34%

Cc1cnn(-c2cccc(N3CCN(c4cc(C)nc(C)n4)CC3)n2)c1
cytotoxicity at 10 µM: 7.82%

CCn1cc2c(n1)CN(Cc1sccc1C)CC2COCC1CC1 (stereo not given)
cytotoxicity at 10 µM: -57.3%

Cc1cccc(CC2COCCN(Cc3nccn3C)C2)n1 (stereo not given)
cytotoxicity at 10 µM: 1.61%

O=C1CCC(=O)N1c1nn(Cc2ccccc2Cl)cc1Cl
cytotoxicity at 10 µM: -6.69%

O=C(Cc1ccc(-n2cccn2)cc1)N1CCN2CCCCC2C1 (stereo not given)
cytotoxicity at 10 µM: 4.31%

COc1ccc(CCNC(=O)CN2CCOCS2(=O)=O)cc1
cytotoxicity at 10 µM: -2.64%

CCCc1nnc(N2CCC3(CCC(=O)N(C)C3)CC2)o1
cytotoxicity at 10 µM: 3.96%

COCC(=O)N1CCc2nc(-c3cnccn3)nc(O)c2C1
cytotoxicity at 10 µM: 27.7%

Cc1nc(C)n(CC2CCCN2Cc2ccn(-c3ccccc3)n2)n1 (stereo not given)
cytotoxicity at 10 µM: -5.01%

CC(=O)N1N=C(COc2ccc(C)cc2)OC1c1ccc(N(C)C)cc1 (stereo not given)
cytotoxicity at 10 µM: -3.33%

NC(=O)C1CCCN(S(=O)(=O)c2cnn(-c3ccccc3)c2)C1 (stereo not given)
cytotoxicity at 10 µM: -66.6%

O=C(c1ncn2c1CNS(=O)(=O)c1ccccc1-2)N1CCCCC1
cytotoxicity at 10 µM: 9.52%

CNC(=O)[C@@]12CCC3(CCNCC3)[C@@H]1CN(S(C)(=O)=O)C2
cytotoxicity at 10 µM: -2.86%

c1cnn(CC2CCCCN2Cc2cn3ccsc3n2)c1 (stereo not given)
cytotoxicity at 10 µM: -7.08%

Cc1ccc(Sc2ccc(N3CCC(C(=O)O)CC3)nn2)cc1
cytotoxicity at 10 µM: -0.0154%

CCS(=O)(=O)N1CCc2c(cccc2NCc2ncc[nH]2)C1
cytotoxicity at 10 µM: -42.9%

CC(=O)Nc1ccc(Oc2cccc(CN3CCCC3)c2)cc1
cytotoxicity at 10 µM: -14%

COCc1nc(CNc2cccc(-c3csc(C)n3)c2)cs1
cytotoxicity at 10 µM: 1.98%

Cn1cc(N2CC3(CCN(Cc4ccoc4)CC3)OCC2=O)cn1
cytotoxicity at 10 µM: -1.66%

CN1CCC(c2cccc(NCc3ccncc3)n2)CC1
cytotoxicity at 10 µM: 6.08%

N#Cc1cccc(N2CCCC(CO)(Cc3ccccc3F)C2)n1 (stereo not given)
cytotoxicity at 10 µM: 1.54%

CCOCCNC(=O)C1CCC(=O)N(CCc2ccc(Cl)cc2)C1 (stereo not given)
cytotoxicity at 10 µM: 8.61%

CCN1CCC(c2cncc(N(C)C)n2)CC1
cytotoxicity at 10 µM: 5.12%

CN(C(=O)c1ccc(C#N)cc1)C1CCN(c2ccccn2)CC1
cytotoxicity at 10 µM: -7.56%

Cc1cccc(-n2ncc(C(=O)N3CCn4c(C)nnc4C3)c2C)c1
cytotoxicity at 10 µM: 2.14%

CCNC(=O)N1C[C@@H]2OCC(=O)N(CC3CCCCC3)[C@@H]2C1
cytotoxicity at 10 µM: -4.04%

Cc1ccccc1-n1cnnc1SCC(=O)NCC1CCCO1 (stereo not given)
cytotoxicity at 10 µM: -1.15%

CCc1ncc(C(=O)N(CC)CCOC)cn1
cytotoxicity at 10 µM: 2.24%

CC(C)C(NC(=O)c1ccccc1F)C(=O)N1CCC2(CC1)OCCO2 (stereo not given)
cytotoxicity at 10 µM: 7.04%

Cc1ccc(CNC(=O)NC(C)Cn2cccn2)cn1 (stereo not given)
cytotoxicity at 10 µM: -11.2%

COC(=O)c1ccc(S(=O)(=O)N2CCC(Oc3cccnn3)CC2)cc1
cytotoxicity at 10 µM: -4.83%

CCOCCN1CCN(CCc2ccc3c(c2)CCO3)CC1
cytotoxicity at 10 µM: 4.1%

COCCN1CCN(CC(=O)N(C)Cc2ccc(F)cc2)CC1C (stereo not given)
cytotoxicity at 10 µM: -145%

CC(C)c1nn(C)c(N(C)C)c1CNCc1ccccc1CN(C)C
cytotoxicity at 10 µM: 1.53%

CCOCc1nc2c(c(N(C)Cc3nonc3C)n1)CCNCC2
cytotoxicity at 10 µM: 6.7%

CNC(=O)CCCNc1cc(C)nc2cc(C)nn12
cytotoxicity at 10 µM: -5.97%

COc1ccc(OC)c(NC(=O)c2cc3c([nH]c2=O)CCCC3=O)c1
cytotoxicity at 10 µM: -0.607%

CC(C)c1cc(NC(=O)CN2CCC(C(N)=O)CC2)on1
cytotoxicity at 10 µM: -6.37%

COC(=O)c1ccc(Cl)c(NS(=O)(=O)c2cn(C)cn2)c1
cytotoxicity at 10 µM: 11.9%

O=C(CS(=O)(=O)Cc1cccc(Br)c1)Nc1cn[nH]c1
cytotoxicity at 10 µM: 0.575%

CS(=O)(=O)N1C[C@@H]2CCN(C(=O)c3ccco3)[C@@H]2C1
cytotoxicity at 10 µM: 10%

O=C(NC[C@H]1CCCC[C@H]1O)c1ccc2nc(-c3ccco3)[nH]c2c1
cytotoxicity at 10 µM: -5.78%

CCc1nc(CCNC(=O)NC2CCSCC2)cs1
cytotoxicity at 10 µM: -5.55%

O=C(CO)N1CCOC2(CCCN(c3ncc(F)cn3)C2)C1 (stereo not given)
cytotoxicity at 10 µM: 12.4%

CCOc1cccc(CNc2ccccc2C(=O)OC)c1O
cytotoxicity at 10 µM: 6.69%

CC(=O)Nc1cc(F)c(S(=O)(=O)N(C)CC2CCC2)c(F)c1
cytotoxicity at 10 µM: -54.4%

Cc1ccc(CN2CCC(Cc3nnc(CO)n3C)CC2)cc1C
cytotoxicity at 10 µM: 5.19%

CSCc1cc(F)ccc1CNC(=O)N1CCC[C@@H]1CO
cytotoxicity at 10 µM: 4.8%

CCc1ccc(NC(=O)N2Cc3c(CN(C)C)nn(C)c3C2)cc1
cytotoxicity at 10 µM: 5.62%

COCC1CC2(CCN(Cc3cccc(C#N)c3)CC2)CN1C(C)C (stereo not given)
cytotoxicity at 10 µM: 0.866%

Cc1cccc(C(=O)N2C[C@@H]3CCN(c4cccnc4)C[C@@H]3C2)c1
cytotoxicity at 10 µM: 3.76%
